# According to ChEMBL document CHEMBL1138326, “Structure-based design, synthesis, and biological evaluation of indomethacin derivatives as cyclooxygenase-2 inhibiting nitric oxide donors” (J Med Chem, 2007):
# Activity calls are given as the source filed them. The calls are words filed in the database; no cut-off is given here.
# Key:
# [1] = system: Rattus norvegicus; experiment: Gastric sparing effect in Sprague-Dawley rat assessed as reduction of aspirin-induced gastric damage at 45 umol/kg, po; type: ADME, organism-based, Stomach; parameters: scale not given: the % may be the effect or the level left; conditions: in vivo
# Procedure, shortened: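 Aspirin (25 mg/kg, in 1.0% methocel) gavaged at 1.0 mL/kg; test compound in 0.5% methocel gavaged 2 min later. Rats killed after 3 h and stomachs scored as summed hemorrhagic lesion lengths. Six groups, 3–11 rats each; ANOVA with Newman-Keuls test.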
# [2] = target: T1, Prostaglandin G/H synthase 2 (Homo sapiens) (UniProt P35354); experiment: Inhibition of COX2 in human whole blood assessed as effect on LPS-induced thromboxane B2 production at 30 uM relative to control; values are per cent of control
# T1 sequence (whole entry): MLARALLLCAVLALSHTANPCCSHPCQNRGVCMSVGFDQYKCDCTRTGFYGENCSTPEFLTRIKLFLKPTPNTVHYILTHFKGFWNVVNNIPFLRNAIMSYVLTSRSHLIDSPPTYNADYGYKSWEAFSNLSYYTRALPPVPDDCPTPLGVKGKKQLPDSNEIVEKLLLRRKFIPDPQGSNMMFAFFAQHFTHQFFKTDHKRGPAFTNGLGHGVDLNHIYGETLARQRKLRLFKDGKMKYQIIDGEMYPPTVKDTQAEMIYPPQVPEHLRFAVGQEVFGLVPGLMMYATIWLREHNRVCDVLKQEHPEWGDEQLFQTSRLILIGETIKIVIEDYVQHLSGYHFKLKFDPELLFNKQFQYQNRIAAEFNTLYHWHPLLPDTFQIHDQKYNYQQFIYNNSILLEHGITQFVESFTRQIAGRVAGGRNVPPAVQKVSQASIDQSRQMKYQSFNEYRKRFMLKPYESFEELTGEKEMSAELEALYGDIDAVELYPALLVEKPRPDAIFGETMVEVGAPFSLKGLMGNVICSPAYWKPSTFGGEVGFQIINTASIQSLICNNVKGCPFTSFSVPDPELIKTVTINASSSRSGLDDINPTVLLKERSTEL
# [3] = target: T2, Prostaglandin G/H synthase 1 (Homo sapiens, UniProt P23219); experiment: Inhibition of COX1 in human whole blood assessed as effect on A23187-induced thromboxane B2 production at 10 uM relative to control; values are per cent of control
# [4] = target: T2, Prostaglandin G/H synthase 1; experiment: Inhibition of COX1 in human whole blood assessed as effect on A23187-induced thromboxane B2 production at 1 uM relative to control; values are per cent of control
# [5] = target: T2, Prostaglandin G/H synthase 1; experiment: Inhibition of COX1 in human whole blood assessed as effect on A23187-induced thromboxane B2 production at 30 uM relative to control; values are per cent of control
# [6] = target: T2, Prostaglandin G/H synthase 1; experiment: Inhibition of COX1 in human whole blood assessed as effect on A23187-induced thromboxane B2 production at 100 uM relative to control; values are per cent of control
# [7] = system: Rattus norvegicus; experiment: Antiinflammatory activity against Sprague-Dawley rat carrageenan air-pouch model assessed as reduction of prostaglandin E2 at 45 umol/kg, po; type: functional; parameters: scale not given: the % may be the effect or the level left
# Procedure, shortened: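 Air pouches raised by sc injection of 20 mL sterile air (day -6) plus 10 mL on day -3; rats fasted 18 h. Compound suspended in 0.5% methocel given orally 1 h before intrapouch carrageenan (1 mL of 1.0% in saline). Exudate collected 4 h later after PBS/heparin lavage; PGE2 by enzyme immunoassay. Means ± SEM, n = 6–22; ANOVA with Dunnett's test vs vehicle.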
# [8] = target: T2, Prostaglandin G/H synthase 1; experiment: Inhibition of COX1 in human whole blood assessed as effect on A23187-induced thromboxane B2 production at 3 uM relative to control; values are per cent of control
# [9] = target: T2, Prostaglandin G/H synthase 1; experiment: Inhibition of COX1 in human whole blood assessed as effect on A23187-induced thromboxane B2 production; type: tissue-based
# [10] = organism: Homo sapiens; experiment: Selectivity for human COX2 over human COX1
# [11] = system: Rattus norvegicus; experiment: Antiinflammatory activity against intrapouch dosed Sprague-Dawley rat carrageenan air-pouch model assessed as reduction of prostaglandin E2 at 45 umol/kg; type: functional; parameters: scale not given: the % may be the effect or the level left
# Procedure, shortened: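 Air pouch made with 20 mL sterile air sc on day -6 and 10 mL more on day -3; rats fasted 18 h. Compound in 0.5% methocel injected into the pouch 1 h before carrageenan (1 mL of 1.0% in saline). After 4 h, exudate recovered with PBS/heparin and assayed for PGE2 by enzyme immunoassay.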
# [12] = system: Rattus norvegicus; experiment: Increase in nitrite plus nitrate levels in Sprague-Dawley rat at 45 umol/kg, po; type: functional, organism-based
# Procedure, shortened: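 Plasma taken by cardiac puncture 4 h after oral dosing (0.5% methylcellulose vehicle), at the end of the air-pouch experiment. Total NOx (nitrite plus nitrate) measured with a fluorometric kit. Means ± SEM, n = 3; ANOVA with Dunnett's test vs vehicle.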
# [13] = system: Rattus norvegicus; experiment: Toxicity in Sprague-Dawley rat assessed as reduction of gastric lesion score at 45 umol/kg, po; type: organism-based, Stomach; parameters: scale not given: the % may be the effect or the level left; conditions: in vivo
# Procedure, shortened: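 Rats fasted 18 h; compound homogenized in 0.5% methocel and gavaged at 1 mL/kg. Killed 3 h after dosing. Stomach opened along the greater curvature and photographed. Hemorrhagic lesion lengths scored blind and summed as the total lesion score. Means ± SEM, 4–12 animals; ANOVA with Dunnett's test.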
# [14] = target: T1, Prostaglandin G/H synthase 2 (Homo sapiens); experiment: Inhibition of COX2 in human whole blood assessed as effect on LPS-induced thromboxane B2 production at 100 uM relative to control; values are per cent of control
# T2 sequence (P23219 whole entry): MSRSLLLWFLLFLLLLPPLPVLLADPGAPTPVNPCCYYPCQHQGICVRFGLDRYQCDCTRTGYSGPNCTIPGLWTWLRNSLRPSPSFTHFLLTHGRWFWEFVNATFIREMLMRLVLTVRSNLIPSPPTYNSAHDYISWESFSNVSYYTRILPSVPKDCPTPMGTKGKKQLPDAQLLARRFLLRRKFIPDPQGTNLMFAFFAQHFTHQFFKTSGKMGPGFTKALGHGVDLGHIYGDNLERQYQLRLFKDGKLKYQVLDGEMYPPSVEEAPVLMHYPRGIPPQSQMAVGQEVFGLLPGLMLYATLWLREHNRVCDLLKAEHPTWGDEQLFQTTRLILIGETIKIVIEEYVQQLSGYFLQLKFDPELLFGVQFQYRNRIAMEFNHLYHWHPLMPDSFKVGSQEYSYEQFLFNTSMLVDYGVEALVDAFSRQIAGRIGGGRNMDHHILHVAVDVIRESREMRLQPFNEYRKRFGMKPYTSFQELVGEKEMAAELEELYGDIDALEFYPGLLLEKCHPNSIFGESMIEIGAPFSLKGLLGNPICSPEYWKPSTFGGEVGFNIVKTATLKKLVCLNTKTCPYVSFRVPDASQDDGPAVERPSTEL
SMILES,Activity [1] [%],residual activity [2] [%],residual activity [3] [%],residual activity [4] [%],residual activity [5] [%],residual activity [6] [%],Activity [7] [%],residual activity [8] [%],IC50 [9] [µM],Ratio IC50 [10],Activity [11] [%],Activity [12],Activity [13] [%],residual activity [14] [%]
COc1ccc2c(c1)c(CC(=O)NCCCO[N+](=O)[O-])c(C)n2C(=O)c1ccc(Cl)cc1,85,1,31,77,7,0,71,65,6,5,99,Active,98,–
COc1ccc2c(c1)c(CC(=O)NCCCO)c(C)n2C(=O)c1ccc(Cl)cc1,–,0,37,91,11,6,85,46,3.3,–,97,–,98,–
COc1cc2c(CC(=O)NCCCO[N+](=O)[O-])c(C)n(C(=O)c3ccc(Cl)cc3)c2cc1Cl,–,3,70,98,41,13,–,72,15.9,–,–,–,–,0
